Experimental findings from ChEMBL document CHEMBL1150814, “Schizanrins [corrected] B, C, D, and E, four new lignans from Kadsura matsudai and their antihepatitis activities” (J Nat Prod, 2001) are described below.

In series [1] the test system is Hepatitis B virus. As to the kind of experiment: Antiviral activity against Hepatitis B virus infected in human MS-G2 cells assessed as inhibition of early antigen secretion at 10 ug/ml after 3 days by ELISA. Type of series: functional. More on the design: scale not given: the % may be the effect or the level left. A digest of the protocol: (§1)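 MS-G2 cells (HepG2 transfected with two copies of HBV genome, secreting virus) grown in RPMI-1640 with 10% fetal calf serum at 37 °C, 5% CO2. Seeded 3 × 10^5 cells/well, attached overnight, then given compound in DMSO (1, 5, 10, 20 μg/mL; DMSO ≤2.5 μL/mL; DMSO-only control). Media collected at 3 days. HBsAg and HBeAg measured by ELISA at 490 nm. % inhibition taken relative to control.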

Series [2] concerns Hepatitis B virus. As to the kind of experiment: Antiviral activity against Hepatitis B virus infected in human MS-G2 cells assessed as inhibition of early antigen secretion at 20 ug/ml after 3 days by ELISA. Type of series: functional. Details: scale not given: the % may be the effect or the level left. The gist of the method: as §1
The subject of series [3] is Human immunodeficiency virus. The experiment in a line: Antiviral activity against HIV replication in human H9 lymphocytes. It is filed as functional, organism-based.
Series [4] is described as follows: Cytotoxicity against human MS-G2 cells at 20 ug/ml by AST method. It is filed as cell-based. A digest of the protocol: (§2)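 Cell damage in compound-treated MS-G2 cultures was measured by aspartate transaminase (AST) kit. AST above 25 IU/L was taken as indicating cell damage or lysis.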
The subject of series [5] is Hepatitis B virus. As to the kind of experiment: Antiviral activity against Hepatitis B virus infected in human MS-G2 cells assessed as inhibition of surface antigen secretion at 10 ug/ml after 3 days by ELISA. Type of series: functional. Details: scale not given: the % may be the effect or the level left. A digest of the protocol:
as §1

Series [6] relates to Hepatitis B virus. The experiment in a line: Antiviral activity against Hepatitis B virus infected in human MS-G2 cells assessed as inhibition of surface antigen secretion at 20 ug/ml after 3 days by ELISA. Type of series: functional. More on the design: scale not given: the % may be the effect or the level left. A digest of the protocol:
as §1

A short description of series [7]: Cytotoxicity against human MS-G2 cells at 10 ug/ml by AST method. It is filed as cell-based. The gist of the method: as §2
Another series relates to H9. As to the kind of experiment: Cytotoxicity against human H9 cells. Type of series: cell-based.

≈ marks a conversion by molar mass, not a printed value. Calls of active or inactive are those of the source. The calls are words filed in the database; no cut-off is given here.

On to `CCC(C)C(=O)O[C@@H]1c2cc3c(c(O)c2-c2c(cc(OC)c(OC)c2OC)C[C@@H](C)[C@H]1C)OCO3` (stereo partly specified) [SCHIZARIN B], for which the Activity in the series with Hepatitis B virus [1] worked out at 40.7%; in the series on Hepatitis B virus [2], 42.1%; in series [4] it was 15.5 IU/L; in the series with Hepatitis B virus [5] it was 42.6%; in the series with Hepatitis B virus [6], 54.9%; in series [7] it was 17.6 IU/L. Also, the result in series [3] was inactive.

`COc1cc2c(c(OC)c1OC)-c1c(cc3c(c1O)OCO3)[C@@H](OC(=O)c1ccccc1)[C@H](C)[C@H](C)C2` [SCHIZARIN E]: the Activity with Hepatitis B virus [1] is 31.8%; in the series with Hepatitis B virus [2], “Toxic”; in series [4], 44.3 IU/L; with Hepatitis B virus [5] it was less than 25%; with Hepatitis B virus [6] it was “Toxic”; in series [7], 20.2 IU/L. In addition, in series [3], the result was inactive. For the same compound, the 50% inhibitory concentration (IC50) with H9 was determined as 2.08 µg/mL (≈ 4.11 µM).

For `CC=C(C)C(=O)O[C@@H]1c2cc3c(c(O)c2-c2c(cc(OC)c(OC)c2OC)C[C@@H](C)[C@H]1C)OCO3`, the Activity in the series on Hepatitis B virus [1] is 25.8%; in the series with Hepatitis B virus [2] it was “Toxic”; in series [4], 47.8 IU/L; in the series on Hepatitis B virus [5], less than 25%; in the series on Hepatitis B virus [6] it was “Toxic”; in series [7], 16.8 IU/L. Also, the outcome in series [3] was inactive.

As for `CCC(C)C(=O)O[C@H]1c2cc3c(c4c2C(C(=O)C(=O)OC)(CO4)/C(=C\C(=O)OC)C[C@@H](C)[C@H]1C)OCO3` (stereo partly specified) [TAIWANSCHIRIN A], the Activity in the series on Hepatitis B virus [1] is on record as less than 25%; with Hepatitis B virus [2], 43%; in series [4], 14.8 IU/L; with Hepatitis B virus [5] it was less than 25%; with Hepatitis B virus [6] it was less than 25%; in series [7] it was 14.1 IU/L.

As for `COC1=C(OC)C(=O)[C@]23COc4c5c(cc(c42)[C@H](OC(=O)/C=C/c2ccccc2)[C@H](C)[C@H](C)CC3=C1)OCO5` [SCHIARISANRIN D], the Activity with Hepatitis B virus [1] is on record as 27%; in the series with Hepatitis B virus [2] it was 42.9%; in series [4], 22 IU/L; in the series on Hepatitis B virus [5], less than 25%; in the series on Hepatitis B virus [6] it was less than 25%; in series [7], 20.1 IU/L.

As to `CCCCCC(=O)O[C@@H]1c2cc3c(c(O)c2-c2c(cc(OC)c(OC)c2OC)C[C@@H](C)[C@H]1C)OCO3` [SCHIZARIN C], the Activity in the series on Hepatitis B virus [1] is less than 25%; in the series with Hepatitis B virus [2], “Toxic”; in series [4], 35.9 IU/L; with Hepatitis B virus [5], less than 25%; with Hepatitis B virus [6], “Toxic”; in series [7] it was 16 IU/L. Also, in series [3], the result was inactive.
